ChEMBL document CHEMBL4477274, “Discovery of Novel Dot1L Inhibitors through a Structure-Based Fragmentation Approach” (ACS Med Chem Lett, 2016)
Blank lines part the entries; values can stand above or below the compound they belong to.

What was measured:
[1] = target: T1, Histone-lysine N-methyltransferase, H3 lysine-79 specific (Homo sapiens, UniProt Q8TEK3); assay: Inhibition of DOT1L (2 to 416 residues) (unknown origin) using biotinylated nucleosomes as substrate preincubated for 30 mins followed by substrate addition in presence of [3H-Me]SAM by scintillation proximity assay
[2] = target: T1, Histone-lysine N-methyltransferase, H3 lysine-79 specific; assay: Inhibition of DOT1L in human HeLa cells assessed as reduction in H3K79me2 level after 72 hrs by ELISA; assay type: cell-based
[3] = target: T1, Histone-lysine N-methyltransferase, H3 lysine-79 specific; assay: Inhibition of DOT1L in human MOLM13 cells assessed as suppression of HoxA9 gene after 72 hrs by luciferase reporter gene assay; assay type: cell-based
MV4-11 = assay: Antiproliferative activity against human MV4-11 cells harboring MLL-AF4 treated for 6 hrs measured after 8 days by Celltiter-Glo reagent based assay; assay type: functional, cell-based
[4] = Permeability of compound by HDM-PAMPA assay; assay type: ADME
[5] = Clearance in Sprague-Dawley rat at 1 mg/kg, iv administered as bolus dose measured up to 48 hrs by LC-MS/MS analysis; assay type: ADME, organism-based; settings: in vivo
Procedure, shortened: (§1)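 Male Sprague Dawley rats received a single intravenous bolus at 1 mg/kg. Total blood concentrations were followed over time. Clearance, volume of distribution, half-life and AUC0-inf were derived from the blood profile.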

[6] = Volume of distribution in Sprague-Dawley rat at 1 mg/kg, iv administered as bolus dose measured up to 48 hrs by LC-MS/MS analysis; assay type: ADME, organism-based; settings: in vivo; procedure, shortened: as §1
[7] = Half life in Sprague-Dawley rat at 1 mg/kg, iv administered as bolus dose by LC-MS/MS analysis; assay type: ADME, organism-based; settings: in vivo; procedure, shortened: as §1
[8] = AUC (0 to infinity) in Sprague-Dawley rat at 1 mg/kg, iv administered as bolus dose by LC-MS/MS analysis; assay type: ADME, organism-based; set-up: dose 1 mg/kg, route intravenous, time infinity; settings: in vivo; procedure, shortened: as §1
[9] = AUC (0 to infinity) in Sprague-Dawley rat at 15 mg/kg, po administered via gastric intubation by LC-MS/MS analysis; assay type: ADME, organism-based; set-up: dose 15 mg/kg, route oral, time infinity; settings: in vivo
Procedure, shortened: (§2)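 Oral dosing was given to male Sprague Dawley rats as a suspension at 15 mg/kg. Total blood concentrations were sampled over time to give Cmax, Tmax and AUC0-inf. Oral bioavailability was calculated at this dose.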

[10] = Cmax in Sprague-Dawley rat at 15 mg/kg, po administered via gastric intubation measured up to 48 hrs by LC-MS/MS analysis; assay type: ADME, organism-based; set-up: dose 15 mg/kg, route oral; settings: in vivo; procedure, shortened: as §2
[11] = Oral bioavailability in Sprague-Dawley rat at 15 mg/kg administered via gastric intubation measured up to 48 hrs by LC-MS/MS analysis; assay type: ADME, organism-based; settings: in vivo; procedure, shortened: as §2
[12] = Drug level in Sprague-Dawley rat blood at 15 mg/kg, po administered via gastric intubation up to 24 hrs by LC-MS/MS analysis; assay type: ADME, organism-based; settings: in vivo; procedure, shortened: as §2
[13] = Tmax in Sprague-Dawley rat at 15 mg/kg, po administered via gastric intubation by LC-MS/MS analysis; assay type: ADME, organism-based; settings: in vivo; procedure, shortened: as §2

T1 sequence (Q8TEK3 whole entry, the tested form may be a part): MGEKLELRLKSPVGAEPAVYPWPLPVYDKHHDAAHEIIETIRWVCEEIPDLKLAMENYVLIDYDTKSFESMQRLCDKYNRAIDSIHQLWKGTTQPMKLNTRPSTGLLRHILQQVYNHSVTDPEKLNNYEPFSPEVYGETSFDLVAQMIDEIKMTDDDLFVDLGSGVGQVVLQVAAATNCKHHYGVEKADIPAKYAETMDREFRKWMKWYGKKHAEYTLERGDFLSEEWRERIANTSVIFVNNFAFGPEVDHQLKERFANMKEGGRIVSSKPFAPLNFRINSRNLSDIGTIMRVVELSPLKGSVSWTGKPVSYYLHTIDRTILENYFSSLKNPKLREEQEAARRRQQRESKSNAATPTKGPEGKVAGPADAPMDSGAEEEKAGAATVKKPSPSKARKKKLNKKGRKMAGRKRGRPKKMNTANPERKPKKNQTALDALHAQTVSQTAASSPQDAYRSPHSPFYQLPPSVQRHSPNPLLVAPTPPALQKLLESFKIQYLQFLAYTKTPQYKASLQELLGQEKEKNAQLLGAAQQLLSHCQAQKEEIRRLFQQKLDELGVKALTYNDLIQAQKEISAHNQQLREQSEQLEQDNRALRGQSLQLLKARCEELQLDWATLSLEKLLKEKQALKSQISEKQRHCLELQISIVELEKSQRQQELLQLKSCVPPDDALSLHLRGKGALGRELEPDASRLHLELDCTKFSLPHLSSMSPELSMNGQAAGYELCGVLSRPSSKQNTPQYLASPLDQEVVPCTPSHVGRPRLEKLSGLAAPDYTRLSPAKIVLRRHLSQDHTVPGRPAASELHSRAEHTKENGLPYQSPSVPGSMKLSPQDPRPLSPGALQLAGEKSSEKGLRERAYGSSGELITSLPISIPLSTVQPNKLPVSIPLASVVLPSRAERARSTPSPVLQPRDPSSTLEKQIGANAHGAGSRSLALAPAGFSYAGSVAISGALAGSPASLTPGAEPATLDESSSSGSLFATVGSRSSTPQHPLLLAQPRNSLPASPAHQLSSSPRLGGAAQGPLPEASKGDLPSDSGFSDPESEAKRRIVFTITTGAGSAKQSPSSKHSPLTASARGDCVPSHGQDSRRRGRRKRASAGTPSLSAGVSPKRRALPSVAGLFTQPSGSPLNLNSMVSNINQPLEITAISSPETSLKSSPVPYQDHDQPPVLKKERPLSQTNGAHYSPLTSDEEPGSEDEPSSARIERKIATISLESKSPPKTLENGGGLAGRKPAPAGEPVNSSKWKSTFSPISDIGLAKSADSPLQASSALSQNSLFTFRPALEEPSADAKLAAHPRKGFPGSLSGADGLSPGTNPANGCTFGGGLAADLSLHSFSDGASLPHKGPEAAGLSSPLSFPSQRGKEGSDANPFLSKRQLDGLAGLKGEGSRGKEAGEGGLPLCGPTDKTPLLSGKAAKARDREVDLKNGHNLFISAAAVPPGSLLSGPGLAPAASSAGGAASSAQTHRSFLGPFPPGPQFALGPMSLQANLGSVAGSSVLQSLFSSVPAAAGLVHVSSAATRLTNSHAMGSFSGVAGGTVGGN

Compound: Cc1cc2ccc(Nc3cccnn3)cc2n1-c1cccnc1Cl
- IC50 [1]: 28000 nM

Compound: Cc1cc2ccc(Nc3nccc(N)n3)cc2n1-c1cccnc1Cl
- IC50 [1]: 4300 nM

Compound: O=C(Cn1nnc(COc2ccccc2Cl)n1)NNC(=O)Nc1ccc(Cl)cc1
- IC50 [1]: 14000 nM

Compound: O=C(Cn1nnnc1COc1ccccc1Cl)NNC(=O)Nc1ccc(Cl)cc1
- IC50 [1]: 4400 nM

Compound: CCNC(=O)Nc1ccc2ccn(-c3ccccc3Cl)c2c1
- IC50 [1]: 40000 nM

Stronger by IC50 [1], values ahead:

- IC50 [1]: 4100 nM
Compound: Cc1cc2ccc(NC3=NC(=O)CN3)cc2n1-c1cccnc1Cl

- IC50 [1]: 1100 nM
Compound: Cc1cc2ccc(Nc3nc(=O)cc[nH]3)cc2n1-c1cccnc1Cl

- IC50 [1]: 280 nM
Compound: CNc1ccnc(Nc2ccc3cc(C)n(-c4cccnc4Cl)c3c2)n1

- IC50 [1]: 150 nM
Compound: CNc1ccnc(Nc2ccc3cc(C)n(-c4ccccc4Oc4ccccc4)c3c2)n1

- IC50 [1]: 20 nM
- permeability [4]: Impermeable
Compound: O=C(Cn1nnnc1-c1ccccc1Cl)NNC(=O)Nc1ccc2ccn(-c3ccccc3Cl)c2c1

- IC50 [1]: 10 nM
Compound: CNc1ccnc(Nc2ccc3cc(C)n(-c4cc(-c5c(C)ccn(C)c5=O)cnc4Cl)c3c2)n1

- IC50 [1]: 1.4 nM
- Ki [1]: 0.36 nM
- IC50 [2]: 23 nM
- IC50 [3]: 384 nM
- IC50 (MV4-11): 85 nM
- permeability [4]: Permeable
- clearance [5]: 84 mL/min/kg
- Vd [6]: 10 L/kg
- half-life [7]: 102 min
- AUC(0-inf) [8]: 0.396 µM·h
- AUC(0-inf) [9]: 2.37 µM·h
- Cmax [10]: 225 nM
- bioavailability [11]: 40%
- Drug uptake [12]: Active
- Tmax [13]: 3.5 h
Compound: CNc1ccnc(Nc2ccc3sc(Cl)c(-c4cc(-c5c(C)ncn(C)c5=O)cnc4Cl)c3c2)n1

- IC50 [1]: 0.4 nM
- Ki [1]: 0.08 nM
- IC50 [2]: 16 nM
- IC50 [3]: 340 nM
- IC50 (MV4-11): 128 nM
Compound: CNc1ccnc(Nc2ccc3cc(C)n(-c4ccccc4Oc4cnc5c(c4)ncn5C)c3c2)n1
